# Laboratory results reported in ChEMBL document CHEMBL4219124, “Alleviating CYP and hERG liabilities by structure optimization of dihydrofuran-fused tricyclic benzo[d]imidazole series - Potent, selective and orally efficacious microsomal prostaglandin E synthase-1 (mPGES-1) inhibitors: Part-2” (Bioorg Med Chem Lett, 2018).
# Legend:
# [1] = system: Cynomolgus monkey; test: AUC (0 to 24 hrs) in cynomolgus monkey at 10 mg/kg, po; assay type: ADME, organism-based, Macaca fascicularis; parameters: time < 24 hr, dose 10 mg/kg, route oral; conditions: in vivo, 24 h
# Summary of the method: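 Single oral dose of 10 mg/kg. Cmax and AUC0-24 taken from the oral arm. Rat: male Sprague-Dawley, dosed in 0.5% methylcellulose suspension, mean ± SD (n = 3). Guinea pig: 20% NMP + 0.5% MC suspension, mean ± SD (n = 3). Dog and cynomolgus monkey: 2.5 μL/mL Tween 80 + 0.5 (w/v) MC suspension.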
# [2] = Ratio of plasma concentration in Dunkin-Hartley guinea pig LPS-induced hyperalgesia pain model to IC50 for mPGES1 in guinea pig whole blood; assay type: ADME; conditions: in vivo
# [3] = system: Cynomolgus monkey; test: Oral bioavailability in cynomolgus monkey at 10 mg/kg; assay type: ADME, organism-based, Macaca fascicularis; conditions: in vivo
# Summary of the method: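 Plasma PK after 1 mg/kg i.v. and 10 mg/kg p.o.; %F from both routes. Rat: male Sprague-Dawley, oral 0.5% methylcellulose suspension, i.v. 20% NMP/20% ethanol/60% PEG 200, n = 3. Dog oral: Tween 80 2.5 μL/mL + 0.5% MC suspension. Monkey oral: same Tween/MC suspension; i.v. 10% NMP/10% ethanol/10% PEG/70% PEG200-water premix.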
# [4] = system: Cavia porcellus; test: Analgesic activity in Dunkin-Hartley guinea pig hyperalgesia pain model assessed as inhibition of LPS-induced hyperalgesia at 100 mg/kg, po administered 2 hrs prior to LPS challenge measured after 4.5 hrs relative to control; assay type: functional
# Summary of the method: (§1)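 Guinea pigs received compound orally, once daily, at 10, 30 or 100 mg/kg, 2 h before LPS was injected into the plantar surface of the right paw. Saline-injected animals served as the comparison for thermal hyperalgesia. Plasma and brain drug levels taken 7 h after dosing, mean of n = 6–9 per group, from a single experiment.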
# [5] = Ratio of plasma concentration in Dunkin-Hartley guinea pig LPS-induced hyperalgesia pain model to IC50 for mPGES1 in human whole blood; assay type: ADME; conditions: in vivo
# [6] = system: Cavia porcellus; test: Analgesic activity in Dunkin-Hartley guinea pig hyperalgesia pain model assessed as inhibition of LPS-induced hyperalgesia at 10 mg/kg, po administered 2 hrs prior to LPS challenge measured after 4.5 hrs relative to control; assay type: functional; summary of the method: as §1
# [7] = Drug uptake in brain of Dunkin-Hartley guinea pig LPS-induced hyperalgesia pain model at 100 mg/kg, po administered 2 hrs prior to LPS challenge measured 7 hrs post dose; assay type: ADME, organism-based, Cavia porcellus; conditions: read-out: Drug uptake; summary of the method: as §1
# [8] = Plasma concentration in Dunkin-Hartley guinea pig MIA-induced osteoarthritic pain model at 500 mg/kg, po measured 2 hrs post dose; assay type: ADME, organism-based, Cavia porcellus
# Summary of the method: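 Intra-articular MIA into the right shoulder joint on day 0; oral dosing at 100, 250 or 500 mg/kg on day 3, incapacitance (forelimb weight bearing) measured. Plasma concentration sampled 2 h post dose. Means of 6–8 animals per group, single experiment.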
# [9] = Ratio of plasma concentration in Dunkin-Hartley guinea pig MIA-induced osteoarthritic pain model to IC50 for mPGES1 in human whole blood; assay type: ADME; conditions: in vivo
# [10] = system: Cavia porcellus; test: Analgesic activity in Dunkin-Hartley guinea pig MIA-induced osteoarthritic pain model assessed as reversal of incapacitance administered orally on day 3 measured 6 to 7 hrs post dose; assay type: functional
# Summary of the method: (§2)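 Day 0: monoiodoacetate injected into the right shoulder joint of guinea pigs; saline-injected animals as comparison. Day 3: compound given orally at 100, 250 or 500 mg/kg, and weight-bearing incapacitance on the injected forelimb measured. Plasma sampled at the PD time point, n = 6–8 per group, single experiment.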
# [11] = biological target: T1, Nuclear receptor subfamily 1 group I member 2 (Homo sapiens, UniProt O75469); test: Activation of human PXR; assay type: ADME
# T1 sequence (O75469 whole entry): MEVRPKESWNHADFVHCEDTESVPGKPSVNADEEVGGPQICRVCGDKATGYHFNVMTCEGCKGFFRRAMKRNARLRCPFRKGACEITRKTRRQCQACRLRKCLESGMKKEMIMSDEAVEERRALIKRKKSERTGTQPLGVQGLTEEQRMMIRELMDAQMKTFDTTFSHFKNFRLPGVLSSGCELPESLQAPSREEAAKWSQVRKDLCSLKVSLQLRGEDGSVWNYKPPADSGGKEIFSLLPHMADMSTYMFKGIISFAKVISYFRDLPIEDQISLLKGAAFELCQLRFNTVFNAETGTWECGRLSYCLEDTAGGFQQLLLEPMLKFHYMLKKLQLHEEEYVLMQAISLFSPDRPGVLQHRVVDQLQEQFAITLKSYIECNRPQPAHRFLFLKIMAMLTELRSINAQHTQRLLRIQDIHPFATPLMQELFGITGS
# [12] = Ratio of drug uptake in brain to plasma of Dunkin-Hartley guinea pig LPS-induced hyperalgesia pain model at 10 mg/kg, po administered 2 hrs prior to LPS challenge measured 7 hrs post dose; assay type: ADME, organism-based, Cavia porcellus; conditions: brain and plasma, read-out: BPR
# Summary of the method: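 Guinea pigs dosed orally at 10, 30 or 100 mg/kg 2 h before intraplantar LPS in the right hind paw; thermal hyperalgesia scored. Plasma (ng/mL) and brain (ng/g) levels taken 7 h post dose; brain/plasma ratio computed. Means of 6–9 animals per group, single experiment.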
# [13] = system: Cavia porcellus; test: Analgesic activity in Dunkin-Hartley guinea pig MIA-induced osteoarthritic pain model assessed as reversal of incapacitance at 250 mg/kg, po administered on day 3 measured 6 to 7 hrs post dose relative to control; assay type: functional; summary of the method: as §2
smiles,measurement,setting,value
CC1(C)Cc2c(c(C(=O)Nc3ccc(F)c(C(F)(F)F)c3)cc3nc(Nc4c(F)cccc4Cl)[nH]c23)O1,AUC,[1],9669 ng·h/mL
same,Ratio,[2],2
same,F,[3],44%
same,inhibition in vivo at 100 mg/kg,[4],66%
same,Ratio,[5],5
same,inhibition in vivo at 10 mg/kg,[6],20%
same,concentration at 7 h,[7],1150 nM
same,concentration at 2 h,[8],3540 nM
same,Ratio,[9],17
same,Activity,[10],Dose-dependent effect
same,ED50,[10]; po,106 mg/kg
same,EC50,[11],2460 nM
same,Kp at 7 h,[12],1.02
same,Activity,[13],73%
